Source: ChEMBL document CHEMBL3856229, “Hybrid Antibiotic Overcomes Resistance in P. aeruginosa by Enhancing Outer Membrane Penetration and Reducing Efflux” (J Med Chem, 2016)
Values after ≈ are worked out from the molar mass of the structure shown.

Assays:
Pseudomonas aeruginosa [1] = assay: Antibacterial activity against multidrug-resistant/tobramycin-susceptible Pseudomonas aeruginosa isolate 86052; assay type: functional
Staphylococcus aureus [2] = assay: Antibacterial activity against Staphylococcus aureus ATCC 29213 after 24 hrs by microtitre broth dilution method; assay type: functional; settings: ATCC 29213, 24 h
Staphylococcus aureus [3] = assay: Antibacterial activity against methicillin-resistant Staphylococcus aureus ATCC 33592 after 24 hrs by microtitre broth dilution method; assay type: functional; settings: ATCC 33592, 24 h
[4] = system: Staphylococcus epidermidis; assay: Antibacterial activity against methicillin-susceptible Staphylococcus epidermidis isolate CANWARD-2008 81388 after 24 hrs by microtitre broth dilution method; assay type: functional; settings: isolate CANWARD-2008 81388, 24 h
[5] = system: Staphylococcus epidermidis; assay: Antibacterial activity against methicillin-resistant Staphylococcus epidermidis isolate CAN-ICU 61589 after 24 hrs by microtitre broth dilution method; assay type: functional; settings: isolate CAN-ICU 61589, 24 h
Enterococcus faecalis = assay: Antibacterial activity against Enterococcus faecalis ATCC 29212 after 24 hrs by microtitre broth dilution method; assay type: functional; settings: ATCC 29212, 24 h
Enterococcus faecium = assay: Antibacterial activity against Enterococcus faecium ATCC 27270 after 24 hrs by microtitre broth dilution method; assay type: functional; settings: ATCC 27270, 24 h
Streptococcus pneumoniae = assay: Antibacterial activity against Streptococcus pneumoniae ATCC 49619 after 24 hrs by microtitre broth dilution method; assay type: functional; settings: ATCC 49619, 24 h
Escherichia coli [6] = assay: Antibacterial activity against gentamicin-resistant Escherichia coli isolate CAN-ICU 61714 after 24 hrs by microtitre broth dilution method; assay type: functional; settings: isolate CAN-ICU 61714, 24 h
Escherichia coli [7] = assay: Antibacterial activity against amikacin-resistant Escherichia coli isolate CAN-ICU 63074 after 24 hrs by microtitre broth dilution method; assay type: functional; settings: isolate CAN-ICU 63074, 24 h
Escherichia coli [8] = assay: Antibacterial activity against gentamicin/tobramycin/ciprofloxacin-resistant Escherichia coli isolate CANWARD-2011 97615 harboring AAC3-2A after 24 hrs by microtitre broth dilution method; assay type: functional; settings: isolate CANWARD-2011 97615, 24 h
Pseudomonas aeruginosa [9] = assay: Antibacterial activity against Pseudomonas aeruginosa ATCC 27853 after 24 hrs by microtitre broth dilution method; assay type: functional; settings: ATCC 27853, 24 h
Pseudomonas aeruginosa [10] = assay: Antibacterial activity against gentamicin-resistant Pseudomonas aeruginosa isolate CAN-ICU 62308 after 24 hrs by microtitre broth dilution method; assay type: functional; settings: isolate CAN-ICU 62308, 24 h
Pseudomonas aeruginosa [11] = assay: Antibacterial activity against gentamicin/tobramycin-resistant Pseudomonas aeruginosa isolate CANWARD-2011 96846 after 24 hrs by microtitre broth dilution method; assay type: functional; settings: isolate CANWARD-2011 96846, 24 h
[12] = system: Stenotrophomonas maltophilia; assay: Antibacterial activity against Stenotrophomonas maltophilia isolate CAN-ICU 62584 after 24 hrs by microtitre broth dilution method; assay type: functional; settings: isolate CAN-ICU 62584, 24 h
Acinetobacter baumannii = assay: Antibacterial activity against Acinetobacter baumannii isolate CAN-ICU 63169 after 24 hrs by microtitre broth dilution method; assay type: functional; settings: isolate CAN-ICU 63169, 24 h
Klebsiella pneumoniae = assay: Antibacterial activity against Klebsiella pneumoniae ATCC 13883 after 24 hrs by microtitre broth dilution method; assay type: functional; settings: ATCC 13883, 24 h
Pseudomonas aeruginosa [13] = assay: Antibacterial activity against multidrug/extremely drug-resistant/colistin-susceptible Pseudomonas aeruginosa isolate 100036; assay type: functional
Pseudomonas aeruginosa [14] = assay: Antibacterial activity against multidrug/extremely drug-resistant/colistin-susceptible Pseudomonas aeruginosa isolate 101885; assay type: functional
Pseudomonas aeruginosa [15] = assay: Antibacterial activity against multidrug/extremely drug-resistant/colistin-susceptible Pseudomonas aeruginosa isolate 259-96918; assay type: functional
Pseudomonas aeruginosa [16] = assay: Antibacterial activity against multidrug/extremely drug-resistant/colistin-susceptible Pseudomonas aeruginosa isolate 260-97103; assay type: functional
Pseudomonas aeruginosa [17] = assay: Antibacterial activity against multidrug/extremely drug-resistant/colistin-susceptible Pseudomonas aeruginosa isolate 262-101856; assay type: functional
Pseudomonas aeruginosa [18] = assay: Antibacterial activity against multidrug/extremely drug-resistant/colistin-susceptible Pseudomonas aeruginosa isolate 264-104354; assay type: functional
Pseudomonas aeruginosa [19] = assay: Antibacterial activity against pandrug-resistant Pseudomonas aeruginosa isolate 91433; assay type: functional
Pseudomonas aeruginosa [20] = assay: Antibacterial activity against pandrug-resistant Pseudomonas aeruginosa isolate 101243; assay type: functional
Pseudomonas aeruginosa [21] = assay: Antibacterial activity against Pseudomonas aeruginosa PAO1; assay type: functional
Pseudomonas aeruginosa [22] = assay: Antibacterial activity against multidrug-resistant/tobramycin-susceptible Pseudomonas aeruginosa isolate 86053; assay type: functional
Pseudomonas aeruginosa [23] = assay: Antibacterial activity against multidrug-resistant/tobramycin-susceptible Pseudomonas aeruginosa isolate 86067; assay type: functional
Pseudomonas aeruginosa [24] = assay: Antibacterial activity against multidrug-resistant/tobramycin-susceptible Pseudomonas aeruginosa isolate 86079; assay type: functional
Pseudomonas aeruginosa [25] = assay: Antibacterial activity against multidrug-resistant/tobramycin-susceptible Pseudomonas aeruginosa isolate 86141; assay type: functional
Pseudomonas aeruginosa [26] = assay: Antibacterial activity against multidrug-resistant/tobramycin-susceptible Pseudomonas aeruginosa isolate 92014; assay type: functional
Pseudomonas aeruginosa [27] = assay: Antibacterial activity against multidrug-resistant/tobramycin-susceptible Pseudomonas aeruginosa isolate 108590; assay type: functional
Pseudomonas aeruginosa [28] = assay: Antibacterial activity against multidrug-resistant/tobramycin-susceptible Pseudomonas aeruginosa isolate 79199; assay type: functional
Pseudomonas aeruginosa [29] = assay: Antibacterial activity against multidrug-resistant/tobramycin-susceptible Pseudomonas aeruginosa isolate 80621; assay type: functional
Pseudomonas aeruginosa [30] = assay: Antibacterial activity against multidrug-resistant/tobramycin-susceptible Pseudomonas aeruginosa isolate 83182; assay type: functional
Pseudomonas aeruginosa [31] = assay: Antibacterial activity against multidrug-resistant/tobramycin-susceptible Pseudomonas aeruginosa isolate 84745; assay type: functional
Pseudomonas aeruginosa [32] = assay: Antibacterial activity against multidrug-resistant/tobramycin-susceptible Pseudomonas aeruginosa isolate 85322; assay type: functional
Escherichia coli [33] = assay: Antibacterial activity against Escherichia coli ATCC 25922 after 24 hrs by microtitre broth dilution method; assay type: functional; settings: ATCC 25922, 24 h
Pseudomonas aeruginosa [34] = assay: Antibacterial activity against extremely drug-resistant Pseudomonas aeruginosa isolate 104354 infected in Galleria mellonella assessed as larvae survival at 50 mg/kg administered as single dose measured after 24 hrs (reference value: 27 %); assay type: functional; settings: isolate 104354, 24 h
In short: (§1)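 Galleria mellonella larvae were infected with 10^6 CFU of XDR P. aeruginosa #104354, resistant to all antipseudomonal classes except colistin. A single injected drug dose was given 2 h post-infection: 50 mg/kg with survival read at 24 h, or 75 mg/kg with survival read at 96 h. Controls were infected untreated larvae and PBS-injected larvae. Two independent experiments of 15 larvae each (n = 30).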

Pseudomonas aeruginosa [35] = assay: Antibacterial activity against extremely drug-resistant Pseudomonas aeruginosa isolate 104354 infected in Galleria mellonella assessed as larvae survival at 75 mg/kg administered as single dose measured after 96 hrs; assay type: functional; settings: isolate 104354, 96 h; in short: as §1
Pseudomonas aeruginosa [36] = assay: Antimicrobial activity against Pseudomonas aeruginosa PAO200; assay type: functional
In short: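 MIC (µg/mL) determined in PAO200, a PAO1-derived MexAB-OprM deletion strain used to assess efflux effects.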

Pseudomonas aeruginosa [37] = assay: Antimicrobial activity against Pseudomonas aeruginosa PAO750; assay type: functional
In short: (§2)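 MICs were measured in PAO1 and in PAO750. PAO750 is a PAO1 derivative lacking the MexAB-OprM, MexCD-OprJ, MexEF-OprN, MexJK and MexXY efflux pumps and the outer membrane protein OpmH.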

[38] = Selectivity ratio of MIC for Pseudomonas aeruginosa PAO1 to MIC for Pseudomonas aeruginosa PAO750; assay type: functional; in short: as §2
[39] = Inhibition of Pseudomonas aeruginosa DNA gyrase A assessed as inhibition of DNA supercoiling using PBR322 DNA as substrate after 30 mins by SYBR Gold staining based agarose gel electrophoresis
Pseudomonas aeruginosa [40] = assay: Ratio of MIC for Pseudomonas aeruginosa PAO1 after 25 serial passages to MIC for Pseudomonas aeruginosa PAO1 prior to 25 serial passages; assay type: functional
In short: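 P. aeruginosa PAO1 exposed to sub-inhibitory (0.5 x MIC) drug over successive subcultures as a resistance-selection procedure. MIC compared after versus before passaging.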

COc1c(N2C[C@@H]3CCCN[C@@H]3C2)c(F)cc2c(=O)c(C(=O)O)cn(C3CC3)c12 [MOXIFLOXACIN]
MIC (Pseudomonas aeruginosa [1]): > 16 µg/mL
MIC (Staphylococcus aureus [2]): ≤ 0.25 µg/mL
MIC (Staphylococcus aureus [3]): ≤ 0.25 µg/mL
MIC [4]: ≤ 0.25 µg/mL
MIC [5]: 64 µg/mL (≈ 159 µM)
MIC (Enterococcus faecalis): ≤ 0.25 µg/mL
MIC (Enterococcus faecium): 2 µg/mL (≈ 4.98 µM)
MIC (Streptococcus pneumoniae): ≤ 0.25 µg/mL
MIC (Escherichia coli [6]): 0.5 µg/mL (≈ 1.25 µM)
MIC (Escherichia coli [7]): 1 µg/mL (≈ 2.49 µM)
MIC (Escherichia coli [8]): 32 µg/mL (≈ 79.7 µM)
MIC (Pseudomonas aeruginosa [9]): 4 µg/mL (≈ 9.96 µM)
MIC (Pseudomonas aeruginosa [10]): 16 µg/mL (≈ 39.9 µM)
MIC (Pseudomonas aeruginosa [11]): 16 µg/mL (≈ 39.9 µM)
MIC [12]: 4 µg/mL (≈ 9.96 µM)
MIC (Acinetobacter baumannii): 1 µg/mL (≈ 2.49 µM)
MIC (Klebsiella pneumoniae): ≤ 0.25 µg/mL
MIC (Pseudomonas aeruginosa [13]): 128 µg/mL (≈ 319 µM)
MIC (Pseudomonas aeruginosa [14]): 128 µg/mL (≈ 319 µM)
MIC (Pseudomonas aeruginosa [15]): 512 µg/mL (≈ 1280 µM)
MIC (Pseudomonas aeruginosa [16]): 32 to 64 µg/mL (≈ 79.7 to 159 µM)
MIC (Pseudomonas aeruginosa [17]): 64 to 128 µg/mL (≈ 159 to 319 µM)
MIC (Pseudomonas aeruginosa [18]): 32 to 64 µg/mL (≈ 79.7 to 159 µM)
MIC (Pseudomonas aeruginosa [19]): 8 to 16 µg/mL (≈ 19.9 to 39.9 µM)
MIC (Pseudomonas aeruginosa [20]): 8 µg/mL (≈ 19.9 µM)
MIC (Pseudomonas aeruginosa [21]): 1 µg/mL (≈ 2.49 µM)
MIC (Pseudomonas aeruginosa [22]): 16 µg/mL (≈ 39.9 µM)
MIC (Pseudomonas aeruginosa [23]): 16 µg/mL (≈ 39.9 µM)
MIC (Pseudomonas aeruginosa [24]): > 16 µg/mL
MIC (Pseudomonas aeruginosa [25]): > 16 µg/mL
MIC (Pseudomonas aeruginosa [26]): 16 µg/mL (≈ 39.9 µM)
MIC (Pseudomonas aeruginosa [27]): 16 µg/mL (≈ 39.9 µM)
MIC (Pseudomonas aeruginosa [28]): > 16 µg/mL
MIC (Pseudomonas aeruginosa [29]): 8 µg/mL (≈ 19.9 µM)
MIC (Pseudomonas aeruginosa [30]): 16 µg/mL (≈ 39.9 µM)
MIC (Pseudomonas aeruginosa [31]): 16 µg/mL (≈ 39.9 µM)
MIC (Pseudomonas aeruginosa [32]): 8 µg/mL (≈ 19.9 µM)
MIC (Escherichia coli [33]): ≤ 0.25 µg/mL
survival at 50 mg/kg (Pseudomonas aeruginosa [34]): 27%
survival at 75 mg/kg (Pseudomonas aeruginosa [35]): 7%
MIC (Pseudomonas aeruginosa [36]): 0.25 µg/mL (≈ 0.623 µM)
MIC (Pseudomonas aeruginosa [37]): 0.0078 µg/mL (≈ 0.0194 µM)
Selectivity ratio [38]: 128
IC50 [39]: 2600 nM
Ratio (Pseudomonas aeruginosa [40]): 16
